Consider four compounds from publication PMC7590959 (Journal of medicinal chemistry, 2020).

For orientation: clearance means the rate of elimination divided by the concentration. Lower therefore signals inefficient removal. A word on the MIC: it is the least concentration at which growth counts as inhibited. One may read the MIC90 as an inhibitory concentration at the 90% level, which refers to growth in some studies and to a panel of isolates in others. What is called MIC50 is an inhibitory concentration at the 50% level, which refers to growth in some studies and to a panel of isolates in others.

The target of one series is KPC-2 (Klebsiella pneumoniae, UniProt Q9F663). The series is described as follows: β-Lactamase hydrolysis, KPC-2. The conditions noted are these: KPC-2, 200 nM enzyme, 100 μM 1. The class given is biochemical.
For a further series, the target named is OXA-23 (Acinetobacter baumannii, UniProt Q9L4P2). The series is described as follows: β-Lactamase hydrolysis, OXA-23. The class given is biochemical. The conditions noted are these: OXA-23, 200 nM enzyme, 100 μM 1.
In the next series the target is OXA-24 (Acinetobacter baumannii, UniProt Q8RLA6). The series is described as follows: β-Lactamase hydrolysis, OXA-24. The series is classed as biochemical. The conditions noted are these: OXA-24, 200 nM enzyme, 100 μM 1.
The subject of the next series is PER-2. Kind of series: β-Lactamase hydrolysis, PER-2. The note with it: PER-2, 200 nM enzyme, 100 μM 1. The class given is biochemical.
Another series deals with PDC-3 (Pseudomonas aeruginosa, UniProt P24735, T105A). Kind of series: β-Lactamase hydrolysis, PDC-3. The class given is biochemical, P. aeruginosa.
For the next series, the system named is Caco-2. The series is described as follows: Caco-2 permeability. The series is classed as in vitro ADME.
A further series has as its system eight CYP enzymes. Kind of series: CYP inhibition. The class given is in vitro ADME. The conditions noted are these: 30 μM.
Series [1] can be described thus: Plasma PK after IV administration in mice. The class given is in vivo. The note with it: CD-1, mouse, 50 mg/kg. In a few lines:
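CD-1 mice in groups of 24 received 50 mg/kg IV with parallel sampling. Blood was taken by cardiac puncture under isoflurane into lithium heparin or K2EDTA tubes and kept on ice. Tubes were spun at 2500 × g for 15 min at 4 °C within 1 h, and plasma was stored at −70 °C. Samples were acetonitrile-precipitated and run by HPLC-MS/MS against a spiked-plasma calibration curve with internal standard. Parameters were derived by noncompartmental analysis.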

The subject of series [2] is primary human hepatocytes. The series is described as follows: Toxicity against primary human hepatocytes. The series is classed as cell-based. The conditions noted are these: maximum concentration 100 μM, 72 h incubation.
A further series has as its target hERG (Homo sapiens, UniProt Q12809). Kind of series: hERG binding. The conditions noted are these: 30 μM. For orientation: The hERG channel carries a current that helps repolarise heart muscle cells.
For series [3], the system named is seven other tested ion channels. Kind of series: Other ion channels. The note with it: 30 μM. The series is classed as binding.
For another series, the system named is Gram-negative isolates. The series is described as follows: Abbreviated MIC panel of Gram-negative isolates. The class given is cell-based. In a few lines:
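Broth microdilution MIC using iron-depleted cation-adjusted Mueller–Hinton broth, except where noted otherwise. The inoculum was lowered to 6 × 10^4 CFU/mL.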

For series [4], the system named is P. aeruginosa (197 clinical isolates). The note with it: comparator MICs from the original studies; cited from earlier work.
The subject of series [5] is K. pneumoniae (100 clinical isolates). The note with it: comparator MICs from the original studies; cited from earlier work.
The conditions of series [6]: IV bags, in 24 h after reconstitution; known, ref not given; cited from earlier work.

Chain of hERG (Q12809 whole entry): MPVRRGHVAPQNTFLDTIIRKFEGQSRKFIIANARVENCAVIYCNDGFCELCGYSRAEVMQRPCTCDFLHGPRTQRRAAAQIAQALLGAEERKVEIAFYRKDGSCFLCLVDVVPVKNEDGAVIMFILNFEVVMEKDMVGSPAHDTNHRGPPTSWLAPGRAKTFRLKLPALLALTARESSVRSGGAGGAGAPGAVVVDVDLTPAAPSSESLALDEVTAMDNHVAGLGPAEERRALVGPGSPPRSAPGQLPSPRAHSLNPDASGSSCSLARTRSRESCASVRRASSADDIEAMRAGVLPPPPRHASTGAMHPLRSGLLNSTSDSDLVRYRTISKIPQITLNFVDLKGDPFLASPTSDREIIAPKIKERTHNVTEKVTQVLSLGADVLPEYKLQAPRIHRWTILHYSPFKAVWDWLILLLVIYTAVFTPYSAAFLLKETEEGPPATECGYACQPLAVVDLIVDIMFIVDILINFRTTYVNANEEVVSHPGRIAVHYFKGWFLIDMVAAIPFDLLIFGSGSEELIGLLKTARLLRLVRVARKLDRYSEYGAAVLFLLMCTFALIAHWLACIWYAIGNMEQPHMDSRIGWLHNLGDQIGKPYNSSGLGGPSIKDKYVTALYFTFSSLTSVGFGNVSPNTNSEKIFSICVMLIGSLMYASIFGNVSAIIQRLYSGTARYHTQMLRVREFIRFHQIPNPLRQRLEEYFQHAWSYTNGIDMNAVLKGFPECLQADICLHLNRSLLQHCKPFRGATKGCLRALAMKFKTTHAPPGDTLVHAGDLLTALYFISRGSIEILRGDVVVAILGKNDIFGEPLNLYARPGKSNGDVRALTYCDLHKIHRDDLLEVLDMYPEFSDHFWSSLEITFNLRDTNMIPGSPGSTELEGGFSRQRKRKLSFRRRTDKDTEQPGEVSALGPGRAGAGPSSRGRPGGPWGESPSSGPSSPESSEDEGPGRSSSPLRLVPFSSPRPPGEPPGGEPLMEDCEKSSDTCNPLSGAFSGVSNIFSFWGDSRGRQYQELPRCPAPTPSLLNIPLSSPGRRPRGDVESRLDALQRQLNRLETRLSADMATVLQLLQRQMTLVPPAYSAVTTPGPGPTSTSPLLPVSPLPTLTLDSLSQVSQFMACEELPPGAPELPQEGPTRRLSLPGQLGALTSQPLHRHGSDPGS

Regarding `CC(C)(O/N=C(\C(=O)N[C@H]1CN2CC(C(=O)NCCN3C(=O)c4cc(O)c(O)cc4C3=O)=C(C(=O)O)N2C1=O)c1csc(N)n1)C(=O)O` [Compound 1, (S,Z)-6-(2-(2-Aminothiazol-4-yl)-2-(((2-carboxypropan-2-yl)oxy)imino)acetamido)-2-((2-(5,6-dihydroxy-1,3-dioxoisoindolin-2-yl)ethyl)carbamoyl)-5-oxo-6,7-dihydro-1H,5H-pyrazolo[1,2-a]pyrazole-3-carboxylic Acid], the “hydrolysis by β-lactamase” value at KPC-2, at OXA-23, at OXA-24, in the series on PER-2 and on PDC-3 was “hydrolysis was not detected” each time. For the same compound, the Caco-2 permeability entry in the series with Caco-2 is given as “poor”. Also, in the series on eight CYP enzymes, the CYP inhibition entry is “does not inhibit”. For the same compound, the clearance at 2 h in series [1] was determined as 14 mL/min/kg. In [1], this compound showed a concentration at 2 h of more than 1000 ng/mL. Further, in [2], the toxicity entry is reported as “not found”. The hERG binding result on hERG is reported as “does not bind”. Further, the ion channel binding entry in [3] was “does not bind”.

As to `CC(C)(O/N=C(\C(=O)N[C@H]1CN2CC(C(=O)NCCc3ccccc3)=C(C(=O)O)N2C1=O)c1csc(N)n1)C(=O)O` [Compound 2, (S,Z)-6-(2-(2-Aminothiazol-4-yl)-2-(((2-carboxypropan-2-yl)oxy)imino)acetamido)-5-oxo-2-(phenethylcarbamoyl)-6,7-dihydro-1H,5H-pyrazolo[1,2-a]pyrazole-3-carboxylic Acid], in the series on Gram-negative isolates, the MIC is more than 64 µg/mL.

On to `C[C@@H](O)[C@H]1C(=O)N2C(C(=O)O)=C(S[C@@H]3CN[C@H](C(=O)N(C)C)C3)[C@H](C)[C@H]12` [meropenem (6), meropenem], for which the MIC90 in series [4] is more than 8 µg/mL; in [5], more than 64 µg/mL. Also, the degradation after reconstitution in [6] is more than 30%.

Turning to `CC(C)(O/N=C(\C(=O)N[C@@H]1C(=O)N2C(C(=O)[O-])=C(C[n+]3ccccc3)CS[C@H]12)c1csc(N)n1)C(=O)O` [ceftazidime (4), ceftazidime], the MIC90 in [4] was more than 16 µg/mL; in series [5], more than 64 µg/mL. In addition, in series [5], the MIC50 was more than 64 µg/mL.
